# Measurements reported in paper PMC2199177 (The Journal of Experimental Medicine, 1997).
# Assays:
# S17 CTL [1] = experiment: Interferon γ assay; format: cell-based
# In short: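 CTL were incubated with peptide-sensitized P815 targets as in the cytotoxicity assay, with peptide derivatives at 10−6–10−11 M, some runs with SF1-1.1.1 Fab′ (anti-Kd α3) to block CD8 participation. After 24 h, supernatant IFN-γ was measured by ELISA and values were normalized to the wt ligand. Triplicates, at least two experiments.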
# S17 CTL [2] = experiment: 51Cr-release assay; format: cell-based; settings: without Fab'
# In short: (§1)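 51Cr-labeled P815 targets (2 × 10^3/well) in DMEM with FCS (5%) and Hepes (10 mM) plus 10-fold peptide dilutions, 10−6–10−13 M. Cloned CTL (6 × 10^3/well) added, 4 h at 37°C, then supernatant 51Cr counted. Specific lysis was derived from spontaneous and total release. Relative activity is the wt half-maximal-lysis concentration divided by the variant's, normalized by relative Kd competitor activity. Triplicates, at least two experiments.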
# T1 CTL = experiment: 51Cr-release assay; format: cell-based; settings: without Fab'
# In short: as §1
# S14 CTL [3] = settings: ref [4]; cited from earlier work
# S14 CTL [4] = experiment: 51Cr-release assay; format: cell-based; settings: without Fab'
# In short: as §1
Substance,effect of blocking of CD8 (SF1-1.1.1 Fab') on IFN-γ production (S17 CTL [1]),functional phenotype (antigen recognition versus TCR-ligand binding) (S17 CTL [2]),also measured
IASA-YIPSAEK(ABA)I [WT],substantially increased,,
IASA-YISSAEK(ABA)I [P255S],substantially increased,weak agonists,
IASA-YIASAEK(ABA)I [P255A],,,functional phenotype (antigen recognition versus TCR-ligand binding) (T1 CTL): strong agonists
IASA-YILSAEK(ABA)I [P255L],,,functional phenotype (S14 CTL [3]): antagonist
IASA-YIPSAAK(ABA)I [E258A],,,functional phenotype (antigen recognition versus TCR-ligand binding) (S14 CTL [4]): weak agonists
IASA-YIPAAEK(ABA)I [S256A],,strong agonists,
